In PubChem BioAssay:
Calls of active or inactive are those of the source. Cut-off read from the data, not from the text of the source, unless noted: active = inhibition above about 30%; inactive = the rest. Peptide text beside a SMILES is read from it. * marks the point of attachment. Boc = CC(C)(C)OC(=O)*

Columns and labels:
[1] = SK-BR-3 cell growth inhibitors, pilot screen, 24 h, human (AID 572;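 active = viability at or below 10% of carrier control in both of two separate runs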;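 note: compound exposure lasted between 18 and 24 h rather than exactly 24 h; 100% = carrier-treated control wells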); settings: SK-BR-3 viability, CellTiter-Glo luminescence, at 10 µM, stronger effect = lower value
[2] = HUVEC growth inhibition – cell-based, human, primary screen (AID 575;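 active = viability at or below 30% in both replicate assays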;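 note: 100% = median of untreated cell wells with 0.1% DMSO on each plate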); settings: HUVEC proliferation, CellTiter-Glo luminescence, 72 h; at 10 µM; stronger effect = lower value
Procedure, shortened: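 material = primary HUVEC, no more than 12 passages | input = 1250 cells per well | controls = vehicle and MePR control wells | measured by = CTG luminescence | times = 72 h compound incubation | format = collagen-coated 384-well format | read-out = % viability vs DMSO wells | doses = single 10 µM dose, 0.1% DMSO, from 5x medium stock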

[3] = growth inhibitors of H69AR lung tumor, primary screen, human, duplicate replicates (AID 580;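 active = viability at or under a set limit in both replicates, limit being median viability minus 3 SD, cut at about 48% in these data, passing the limit was not always enough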;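 note: 100% = mean luminescence of untreated wells and 0% = no signal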); settings: H69AR lung tumor cells viability, ATP luminescence, 72 h; at 10 µM; stronger effect = lower value
[4] = reversal of MRP1-mediated doxorubicin resistance, pilot screen, H69AR cells, doxorubicin co-treatment (AID 601;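 active = viability loss from added drug above about 55%, and viability with drug at most 40%, in both replicates, limit read from the data, passing the limit was not always enough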); settings: CellTiter-Glo, 72 h, at 10 µM; for differential viability (reversal): stronger effect = higher value
[5] = 384-well plate pilot, post-Golgi transport modulator project, inhibition of yeast transport mutant growth (AID 636; in the data active = inhibition above about 31%); settings: absorbance 615 nm, about 18 h, stronger effect = higher value
[6] = growth suppression of yeast trafficking mutant, preliminary HTS, modulators of trafficking downstream of Golgi apparatus project, 1536-format plate, OD 615 nm (AID 637); settings: yeast transport mutant growth, absorbance 615 nm, 18 h; stronger effect = higher value
[7] = H69AR cells + 2 uM doxorubicin, measured here: viability with 2 uM doxorubicin, stronger effect = lower value
[8] = H69AR cells, compound alone cytotoxicity

SMILES	viability [1]	viability [2]	viability [3]	differential viability (reversal) ([4]; H69AR cells + 2 uM doxorubicin)	viability [4, 7] [%]	viability [4, 8] [%]	inhibition [5]	inhibition [6]
CCN(C(C)=O)c1nnc(CSc2nc3ccccc3s2)s1	114% (inactive)	72.5% (inactive)	100% (inactive)	13.3% (inactive)	86.7	100	-0.52% (inactive)	-2.95% (inactive)
CCOC(=O)c1ccc(NS(=O)(=O)c2ccc3c(c2)CCCN3C(C)=O)cc1	118% (inactive)	104% (inactive)	89.8% (inactive)	-8.91% (inactive)	98.7	89.8	0.91% (inactive)	-0.16% (inactive)
CSCCC(NC(=O)OC(C)(C)C)C(=O)NC(CC(C)C)C(N)=O (stereo not drawn) (Boc-Met-Leu-NH2; configuration not given here)	91% (inactive)	97.7% (inactive)	92% (inactive)	1.58% (inactive)	90.4	92	0.39% (inactive)	0.16% (inactive)
CCCCOC(=O)c1cccc(NC(=O)CC)c1	113% (inactive)	91.1% (inactive)	89.6% (inactive)	1.34% (inactive)	88.3	89.6	5.71% (inactive)	13.4% (inactive)
CC1(C)CC(=O)C2=C(C1)Nc1ccccc1N=C2	66% (inactive)	82.3% (inactive)	70.3% (inactive)	-19.7% (inactive)	90	70.3	-0.41% (inactive)	2.73% (inactive)
O=[n+]1cc(-c2ccc(F)cc2)n([O-])c2c1CCC2	97% (inactive)	100% (inactive)	90.7% (inactive)	1.25% (inactive)	89.4	90.7	-1.82% (inactive)	1.97% (inactive)
O=S(=O)(c1cccc(S(=O)(=O)N2CCC(N3CCCCC3)CC2)c1)N1CCOCC1	103% (inactive)	98.9% (inactive)	93.6% (inactive)	9.45% (inactive)	84.2	93.6	-0.78% (inactive)	-2.95% (inactive)
CC(=O)Nc1ccc(NC(=O)Cn2cc3c(n2)CCC(C)C3)cc1 (stereo unspecified)	108% (inactive)	103% (inactive)	90.6% (inactive)	-4.05% (inactive)	94.6	90.6	-8.24% (inactive)	-8.73% (inactive)
CCc1noc(C)c1C(=O)NCCc1ccc(OC)c(OC)c1	87% (inactive)	104% (inactive)	104% (inactive)	16.7% (inactive)	87	104	-8.49% (inactive)	2.58% (inactive)
CNC(=O)c1ccc2nc(NC(C)=O)sc2c1	110% (inactive)	102% (inactive)	99.9% (inactive)	9.57% (inactive)	90.4	99.9	-7.2% (inactive)	-0.36% (inactive)
CNc1nnc(-c2cccc(N(C)C)c2)s1	111% (inactive)	95.9% (inactive)	92% (inactive)	7.45% (inactive)	84.6	92	-4.55% (inactive)	7.38% (inactive)
CCn1nnnc1SCC(=O)N1c2ccccc2CCc2ccccc21	86% (inactive)	99.1% (inactive)	86.7% (inactive)	-5.9% (inactive)	92.6	86.7	-9.07% (inactive)	-0.18% (inactive)
COc1ccc(S(=O)(=O)Nc2cccc(C)n2)c2ccccc12	94% (inactive)	109% (inactive)	100% (inactive)	13.8% (inactive)	86.2	100	-2.08% (inactive)	4.43% (inactive)
COC(=O)CS(=O)(=O)c1nnc([C@H](Cc2ccccc2)NC(=O)OC(C)(C)C)o1	77.5% (inactive)	3.82% (active)	1.21% (active)	0.515% (inactive)	0.69	1.21	-5.45% (inactive)	-12.3% (inactive)
CC(C)CNS(=O)(=O)c1ccc(CCC(=O)NCc2ccco2)cc1	113% (inactive)	88.6% (inactive)	84.5% (inactive)	-3.21% (inactive)	87.7	84.5	-4.93% (inactive)	1.29% (inactive)
CN(CC(=O)Nc1ccc(F)c(Cl)c1)S(=O)(=O)c1cccc2nsnc12	99% (inactive)	74.3% (inactive)	90.1% (inactive)	8.32% (inactive)	81.8	90.1	-2.3% (inactive)	-1.09% (inactive)
CC(C)CC(c1nnnn1C(C)(C)C)N1CCN(C2CCCC2)CC1 (stereo unspecified)	101% (inactive)	96.6% (inactive)	95.2% (inactive)	10.4% (inactive)	84.8	95.2	-7.33% (inactive)	2.91% (inactive)
CCN1CCN(C(=O)N[C@@H](C(=O)N[C@@H]2C(=O)N3[C@@H]2SC(C)(C)[C@@H]3C(=O)O)c2ccccc2)C(=O)C1=O	96% (inactive)	84.1% (inactive)	91.5% (inactive)	-13.4% (inactive)	105	91.5	-0.39% (inactive)	6.33% (inactive)
O=C(NC(=O)c1ccc(Cl)cc1)Nc1cc(N2CCCCC2)ncn1	85% (inactive)	93.9% (inactive)	91.1% (inactive)	-1.91% (inactive)	93	91.1	-7.4% (inactive)	3.87% (inactive)
O=C1C2CCCN2C(c2ccccc2)N1c1ccc(Cl)cc1 (stereo unspecified)	110% (inactive)	79.1% (inactive)	104% (inactive)	19% (inactive)	85.2	104	-4.67% (inactive)	-5.82% (inactive)
CCCc1ccccc1OCCNC(C)=O	103% (inactive)	99.5% (inactive)	102% (inactive)	11.2% (inactive)	90.4	102	-3.87% (inactive)	0% (inactive)
O=C(c1cnn2c(C(F)F)cc(-c3ccccc3)nc12)N1CCN2CCCC2C1 (stereo unspecified)	103% (inactive)	103% (inactive)	79.1% (inactive)	-1.71% (inactive)	80.8	79.1	-4.79% (inactive)	1.82% (inactive)
O=C(Nc1cccnc1)c1cc2c(ccc3ccccc32)o1	96% (inactive)	97.3% (inactive)	84.9% (inactive)	0.36% (inactive)	84.5	84.9	-0.13% (inactive)	-3.45% (inactive)
CCOc1cccc2cc(C(=O)N3CCN(C/C=C/c4ccccc4)CC3)c(=O)oc12	89% (inactive)	106% (inactive)	91.4% (inactive)	22.8% (inactive)	68.6	91.4	-5.68% (inactive)	-4.73% (inactive)

SMILES	viability [1]	viability [2]	viability [3]	differential viability (reversal) ([4]; H69AR cells + 2 uM doxorubicin)	viability [4, 7] [%]	viability [4, 8] [%]	inhibition [5]	inhibition [6]
CCCN(CCC)C(=O)C(CCC(=O)O)NC(=O)c1ccccc1 (stereo unspecified)	108% (inactive)	94.9% (inactive)	105% (inactive)	9.32% (inactive)	95.9	105	-5.32% (inactive)	2.33% (inactive)
CC1CCCN(S(=O)(=O)c2ccc(C(=O)Nc3nnc(-c4ccccc4Cl)o3)cc2)C1 (stereo unspecified)	87% (inactive)	11.1% (active)	18.9% (active)	-19% (inactive)	37.9	18.9	11.6% (inactive)	6.56% (inactive)
Cc1cnc(NC(=O)CSc2nnc(-c3ccccc3)n2Cc2ccccc2)s1	99% (inactive)	82.5% (inactive)	90.2% (inactive)	4.35% (inactive)	85.8	90.2	0.55% (inactive)	13.3% (inactive)
CCOC(=O)N1CCN(C(=O)COc2cc(=O)n(C)c3ccccc23)CC1	98% (inactive)	98.2% (inactive)	98.2% (inactive)	16.7% (inactive)	81.5	98.2	0.91% (inactive)	15.9% (inactive)
Cc1ccc(S(=O)(=O)NCC(c2cccnc2)N(C)C)cc1 (stereo unspecified)	96% (inactive)	109% (inactive)	95.1% (inactive)	-8.1% (inactive)	103	95.1	-5.75% (inactive)	1.82% (inactive)
NS(=O)(=O)c1cc2c(cc1C(F)(F)F)NCNS2(=O)=O	100% (inactive)	91% (inactive)	109% (inactive)	8.31% (inactive)	101	109	1.17% (inactive)	3.33% (inactive)
CN(C)CC(C(=O)c1ccccc1)c1ccccc1 (stereo unspecified)	30.5%	53.4% (inactive)	1.17% (active)	-0.515% (inactive)	1.68	1.17	2.95% (inactive)	-4.33% (inactive)
CCCCNc1cc(C(=O)O)cc(S(N)(=O)=O)c1Oc1ccccc1	121% (inactive)	87% (inactive)	114% (inactive)	23.6% (inactive)	90.5	114	-1.56% (inactive)	7.17% (inactive)
CCOC(=O)Cn1nnc(-c2ccc(SC)cc2)n1	96% (inactive)	100% (inactive)	98% (inactive)	5.72% (inactive)	92.3	98	-8.38% (inactive)	-4.36% (inactive)
C/C(Cl)=C\Cn1c(NCCc2ccccc2)nc2c1c(=O)n(C)c(=O)n2C	86% (inactive)	78.7% (inactive)	76% (inactive)	9.38% (inactive)	66.6	76	-7.97% (inactive)	2.17% (inactive)
Cc1csc(NC(=O)Nc2cccc(Cl)c2)n1	102% (inactive)	75% (inactive)	98.6% (inactive)	8.58% (inactive)	90	98.6	-3.73% (inactive)	-1.09% (inactive)
CC(C)(C)c1ccc(C(=O)N2CCC(C(=O)NCc3ccncc3)CC2)cc1	110% (inactive)	95.6% (inactive)	88.8% (inactive)	-5.45% (inactive)	94.3	88.8	-3.2% (inactive)	-8.18% (inactive)
CC(C)(C)C(=O)NC1CCN(C(=O)N2CCCC2)CC1	93% (inactive)	102% (inactive)	94.5% (inactive)	11.3% (inactive)	83.2	94.5	-8.24% (inactive)	2.91% (inactive)
COc1ccc(OC)c(Nc2nc(-c3sc(N)nc3C)cs2)c1	97% (inactive)	55.3% (inactive)	78% (inactive)	2.88% (inactive)	75.1	78	-6.49% (inactive)	-0.91% (inactive)
O=C(CSc1nnc(-c2ccccc2)o1)NC1CCCCC1	75% (inactive)	105% (inactive)	98.5% (inactive)	14.7% (inactive)	83.9	98.5	-7.12% (inactive)	3.55% (inactive)
C=COCCNC(=O)Nc1ccc(Cl)c(Cl)c1	91% (inactive)	101% (inactive)	91.1% (inactive)	-3.01% (inactive)	94.1	91.1	2.16% (inactive)	-1.09% (inactive)
CCCCn1cnc2c1c(=O)n(C)c(=O)n2C	77% (inactive)	100% (inactive)	100% (inactive)	11.1% (inactive)	89	100	3.24% (inactive)	0.18% (inactive)
Cn1nnnc1SCC1=C(C(=O)O)N2C(=O)[C@@H](NC(=O)[C@H](O)c3ccccc3)[C@H]2SC1	132% (inactive)	82.9% (inactive)	99.2% (inactive)	2.56% (inactive)	96.6	99.2	-1.3% (inactive)	0.33% (inactive)
CCC(c1nnc(SCC(=O)Nc2ccc(C(=O)Nc3ccccc3OC)cc2)o1)N(C)C (stereo unspecified)	65% (inactive)	96.7% (inactive)	107% (inactive)	7.67% (inactive)	99	107	-6.3% (inactive)	-2.18% (inactive)
O=C(c1cccs1)N(Cc1ccco1)Cc1cc2ccccc2[nH]c1=O	86% (inactive)	110% (inactive)	82.2% (inactive)	-6.47% (inactive)	88.7	82.2	4.19% (inactive)	-4.91% (inactive)
COc1cc([C@@H]2[C@H]3CN(C)CC=C3C(C#N)=C(N)C2(C#N)C#N)cc2c1OCO2	101% (inactive)	93.1% (inactive)	89.8% (inactive)	-5.09% (inactive)	94.8	89.8	-2.19% (inactive)	0.18% (inactive)
CC(C)c1ccc(CNc2ccc(N3CCOCC3)cc2)cc1	74% (inactive)	81.7% (inactive)	88.4% (inactive)	0.93% (inactive)	87.5	88.4	-6.89% (inactive)	-5.82% (inactive)
CCC(=O)c1ccc(O)cc1	96% (inactive)	97% (inactive)	97.1% (inactive)	-3.6% (inactive)	101	97.1	-0.13% (inactive)	3.33% (inactive)
